Results published in ChEMBL document CHEMBL4477265, “Design and synthesis of cis-restricted benzimidazole and benzothiazole mimics of combretastatin A-4 as antimitotic agents with apoptosis inducing ability” (Bioorg Med Chem Lett, 2016).
The source made the active and inactive calls. The calls are words filed in the database; no cut-off is given here.

Tests used:
[1] = system: HeLa; experiment: Induction of inner mitochondrial membrane potential depolarization in isolated mitochondria from human HeLa cells at 40 to 60 nM after 48 hrs by JC-1 staining based fluorescence plate reader assay; format: functional
Method in brief: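 Mitochondria isolated and incubated with JC-1 dye alongside treatment at 40 and 60 nM; red/green fluorescence emission ratio recorded as the index of inner membrane potential, with untreated mitochondria as control.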

[2] = system: HeLa; experiment: Cell cycle arrest in human HeLa cells assessed as accumulation at S phase at 40 nM after 48 hrs by propidium iodide staining based flow cytometry (reference value: 3.52%); format: functional
[3] = system: HeLa; experiment: Cell cycle arrest in human HeLa cells assessed as accumulation at G0 phase at 60 nM after 48 hrs by propidium iodide staining based flow cytometry (reference value: 5.64%); format: functional
[4] = system: A549; experiment: Antiproliferative activity against human A549 cells after 48 hrs by sulforhodamine B assay; format: functional; conditions: A549, 48 h
[5] = system: HeLa; experiment: Cell cycle arrest in human HeLa cells assessed as accumulation at S phase at 60 nM after 48 hrs by propidium iodide staining based flow cytometry (reference value: 3.52%); format: functional
[6] = system: HeLa; experiment: Antiproliferative activity against human HeLa cells after 48 hrs by sulforhodamine B assay; format: functional
[7] = system: HeLa; experiment: Cell cycle arrest in human HeLa cells assessed as accumulation at G1 phase at 40 nM after 48 hrs by propidium iodide staining based flow cytometry (reference value: 73.28%); format: functional
[8] = system: HeLa; experiment: Cell cycle arrest in human HeLa cells assessed as accumulation at G0 phase at 40 nM after 48 hrs by propidium iodide staining based flow cytometry (reference value: 5.64%); format: functional
[9] = system: HeLa; experiment: Cell cycle arrest in human HeLa cells assessed as accumulation at G2/M phase at 40 nM after 48 hrs by propidium iodide staining based flow cytometry (reference value: 17.56%); format: functional
[10] = system: HeLa; experiment: Cell cycle arrest in human HeLa cells assessed as accumulation at G2/M phase at 60 nM after 48 hrs by propidium iodide staining based flow cytometry (reference value: 17.56%); format: functional
[11] = system: HepG2; experiment: Antiproliferative activity against human HepG2 cells after 48 hrs by sulforhodamine B assay; format: functional; conditions: HepG2, 48 h
[12] = system: HeLa; experiment: Cell cycle arrest in human HeLa cells assessed as accumulation at G1 phase at 60 nM after 48 hrs by propidium iodide staining based flow cytometry (reference value: 73.28%); format: functional
[13] = system: DU-145; experiment: Antiproliferative activity against human DU145 cells after 48 hrs by sulforhodamine B assay; format: functional; conditions: DU-145, 48 h
[14] = target: Tubulin (Homo sapiens) (UniProt P68371+Q9H4B7+P0DPH7+P68366+Q13509+Q71U36+P04350+Q3ZCM7+P07437+P68363+Q9BQE3+Q6PEY2+Q13885+Q9BVA1+Q9BUF5); experiment: Inhibition of tubulin polymerization in human HeLa cells assessed as induction of microtubule disruption at 60 nM after 48 hrs by confocal microscopic analysis; format: cell-based
Method in brief: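 HeLa cells grown on sterile cover slips, exposed 48 h at 60 nM, immunostained with α-tubulin antibody; microtubule network organization examined by confocal imaging.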

[15] = system: HeLa; experiment: Cell cycle arrest in human HeLa cells assessed as accumulation at G2/M phase after 48 hrs by propidium iodide staining based flow cytometry; format: functional
[16] = system: HeLa; experiment: Induction of apoptosis in human HeLa cells assessed as caspase-3 activation using AFC-labeled caspase-3 substrate at 40 to 60 nM after 24 to 48 hrs by fluorescence plate reader assay relative to combretastatin A-4; format: functional
Method in brief: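 HeLa cells exposed at 40 and 60 nM; caspase-3 and caspase-9 activity measured fluorimetrically with conjugated caspase substrates at two time points.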

[17] = target: Tubulin (Sus scrofa) (UniProt P02554+P02550); experiment: Inhibition of porcine brain tubulin polymerization at 3 uM measured at 1 min interval for 1 hr by fluorescence plate reader assay relative to control
Tubulin (Sus scrofa), sequence (P02550 whole entry, looked up): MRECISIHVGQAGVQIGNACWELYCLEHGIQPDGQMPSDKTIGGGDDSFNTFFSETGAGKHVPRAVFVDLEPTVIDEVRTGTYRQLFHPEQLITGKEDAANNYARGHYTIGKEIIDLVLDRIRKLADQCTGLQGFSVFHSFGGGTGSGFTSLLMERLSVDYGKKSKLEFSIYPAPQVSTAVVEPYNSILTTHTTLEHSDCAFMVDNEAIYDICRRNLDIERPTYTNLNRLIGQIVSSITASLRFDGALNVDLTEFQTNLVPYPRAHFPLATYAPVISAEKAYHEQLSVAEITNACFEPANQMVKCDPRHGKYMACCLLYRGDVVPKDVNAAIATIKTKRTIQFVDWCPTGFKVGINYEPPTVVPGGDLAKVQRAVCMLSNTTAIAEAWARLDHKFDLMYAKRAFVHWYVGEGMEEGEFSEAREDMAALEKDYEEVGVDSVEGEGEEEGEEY
Tubulin (Sus scrofa), sequence (P02554 whole entry, looked up): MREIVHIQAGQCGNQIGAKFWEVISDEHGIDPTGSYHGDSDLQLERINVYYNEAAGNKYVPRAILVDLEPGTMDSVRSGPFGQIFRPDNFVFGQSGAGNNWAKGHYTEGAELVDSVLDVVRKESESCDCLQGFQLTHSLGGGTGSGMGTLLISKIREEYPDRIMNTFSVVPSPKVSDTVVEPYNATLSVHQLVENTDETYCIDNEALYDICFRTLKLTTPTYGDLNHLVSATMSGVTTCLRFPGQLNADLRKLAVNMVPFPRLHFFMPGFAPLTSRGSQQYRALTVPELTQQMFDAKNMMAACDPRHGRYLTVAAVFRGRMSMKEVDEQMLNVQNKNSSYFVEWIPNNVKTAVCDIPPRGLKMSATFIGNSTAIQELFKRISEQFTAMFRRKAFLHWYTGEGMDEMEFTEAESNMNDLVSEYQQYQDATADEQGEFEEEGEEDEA
Method in brief: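 Tubulin polymerization followed by fluorescence (excitation 360 nm, emission 420 nm) over 1 h at 37 °C, test agents at 3 μM; inhibition expressed as percentage of polymerization versus untreated control.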

[18] = target: Tubulin (Sus scrofa, UniProt P02554+P02550); experiment: Inhibition of porcine brain tubulin polymerization measured at 1 min interval for 1 hr by fluorescence plate reader assay
[19] = system: HeLa; experiment: Induction of apoptosis in human HeLa cells assessed as caspase-9 activation using AFC-labeled substrate at 40 to 60 nM after 24 to 48 hrs by fluorescence plate reader assay relative to combretastatin A-4

Row | Structure (SMILES) | GI50 [4] [µM] | GI50 [6] [µM] | GI50 [11] [µM] | GI50 [13] [µM] | also measured
1 | COc1ccc(/C=C\c2cc(OC)c(OC)c(OC)c2)cc1O [COMBRETASTATIN A4] | 0.06 | 0.06 | 0.08 | 0.07 | Activity [1]: Active; Activity [2]: 17.34%; Activity [3]: 24.78%; Activity [5]: 16.44%; Activity [7]: 17.92%; Activity [8]: 25.87%; Activity [9]: 38.87%; Activity [10]: 41.48%; Activity [12]: 17.29%
2 | COc1ccc2nc(-c3cccnc3-c3ccc(OC)c(OC)c3)[nH]c2c1 | 27.6 | 16.6 | 44.8 | 12 | 
3 | COc1ccc(-c2ncccc2-c2nc3ccc(OC)cc3[nH]2)cc1 |  |  |  | 19.6 | 
4 | COc1cc(-c2ncccc2-c2nc3ccccc3s2)cc(OC)c1OC | 3.2 | 4.8 | 3.5 | 4.1 | 
5 | COc1ccc(-c2ncccc2-c2nc3ccc(Cl)cc3s2)cc1 | 7.9 | 7.7 | 3.9 | 0.19 | 
6 | COc1cc2nc(-c3cccnc3-c3cc(OC)c(OC)c(OC)c3)sc2cc1OC | 0.5 | 1.6 | 0.5 | 0.6 | 
7 | COc1cc2nc(-c3cccnc3-c3cc(OC)c(OC)c(OC)c3)[nH]c2cc1OC | 2.5 | 1.7 | 1.5 | 0.6 | 
8 | COc1ccc(-c2ncccc2-c2nc3cc(OC)c(OC)cc3s2)cc1 | 59.1 | 11.3 | 30.9 |  | 
9 | COc1ccc(-c2ncccc2-c2nc3ccc(OC)cc3s2)cc1 | 13.3 | 8.1 |  |  | 
10 | FC(F)(F)c1ccc(-c2ncccc2-c2nc3ccc(Cl)cc3[nH]2)cc1 | 18.4 | 15.8 |  |  | 
11 | COc1cc(-c2ncccc2-c2nc3ccccc3[nH]2)cc(OC)c1OC | 4.5 | 2.6 | 3.5 | 14.6 | 
12 | COc1ccc2nc(-c3cccnc3-c3cc(OC)c(OC)c(OC)c3)[nH]c2c1 | 1.5 | 5 | 0.84 | 0.29 | 
13 | COc1ccc(-c2ncccc2-c2nc3cc(OC)c(OC)cc3[nH]2)cc1 | 19.5 | 21.4 | 42.5 |  | 
14 | COc1ccc(-c2ncccc2-c2nc3cc(OC)c(OC)cc3s2)cc1OC | 7.58 | 13.5 | 1.2 | 5.91 | 
15 | COc1ccc(-c2ncccc2-c2nc3ccccc3[nH]2)cc1OC |  |  | 12.4 | 5.8 | 
16 | COc1ccc2nc(-c3cccnc3-c3cc(OC)c(OC)c(OC)c3)sc2c1 | 0.13 | 0.06 | 0.26 | 0.18 | Activity [1]: Active; Activity [2]: 11.86%; inhibition [14]: Active; Activity [15]: Dose-dependent effect; Activity [3]: 25.35%; Activity [5]: 14.3%; fold change (FC) [16]: 2; Activity [7]: 51.22%; Activity [8]: 13.27%; Activity [9]: 23.65%; Activity [10]: 40.8%; inhibition [17]: 60.1%; IC50 [18]: 2.01 µM; Activity [12]: 19.54%; fold change (FC) [19]: 2
17 | COc1ccc(-c2ncccc2-c2nc3ccc(Cl)cc3[nH]2)cc1 |  |  |  | 34.7 | 
18 | FC(F)(F)c1ccc(Cl)c(-c2ncccc2-c2nc3ccccc3s2)c1 | 7.41 | 4.89 | 15 | 5.49 | 
19 | COc1ccc2nc(-c3cccnc3-c3cc(C(F)(F)F)ccc3Cl)sc2c1 | 0.091 | 0.04 | 0.079 | 0.052 | Activity [1]: Active; Activity [2]: 24.62%; inhibition [14]: Active; Activity [15]: Dose-dependent effect; Activity [3]: 20.47%; Activity [5]: 10.3%; fold change (FC) [16]: 2; Activity [7]: 43%; Activity [8]: 8.13%; Activity [9]: 24.26%; Activity [10]: 54.05%; inhibition [17]: 68.3%; IC50 [18]: 1.91 µM; Activity [12]: 15.19%; fold change (FC) [19]: 2
20 | COc1ccc2nc(-c3cccnc3-c3ccc(C(F)(F)F)cc3)sc2c1 | 17 | 15.7 |  |  | 
21 | COc1ccc2nc(-c3cccnc3-c3ccc(C(F)(F)F)cc3)[nH]c2c1 | 38.2 |  |  | 32.1 | 
22 | COc1ccc(-c2ncccc2-c2nc3cc(OC)c(OC)cc3[nH]2)cc1OC | 7.9 | 7.7 | 1.9 | 4.19 | 
23 | FC(F)(F)c1ccc(Cl)c(-c2ncccc2-c2nc3ccc(Cl)cc3s2)c1 | 1.5 | 5.8 | 1.2 |  | 
24 | FC(F)(F)c1ccc(-c2ncccc2-c2nc3ccc(Cl)cc3s2)cc1 | 19.5 | 20.4 | 32.5 |  | 
25 | COc1ccc(-c2ncccc2-c2nc3ccccc3s2)cc1OC | 0.2 | 1.8 | 0.7 | 3.6 | 
26 | COc1ccc2nc(-c3cccnc3-c3ccc(OC)c(OC)c3)sc2c1 | 1.7 | 6.2 | 2.2 | 6.8 | 
27 | COc1ccc(S(=O)(=O)Nc2cccnc2Nc2ccc(O)cc2)cc1 [ABT-751] | 1.8 | 4.8 | 2.8 | 1.2 | 
28 | COc1ccc2nc(-c3cccnc3-c3cc(C(F)(F)F)ccc3Cl)[nH]c2c1 | 0.75 | 0.15 | 0.76 | 0.21 | 
